Source: ChEMBL document CHEMBL1137673, “Improved synthesis of seven aromatic Baylis-Hillman adducts (BHA): evaluation against Artemia salina Leach. and Leishmania chagasi” (Eur J Med Chem, 2009)

Each compound was assayed on Leishmania chagasi (assay: Antileishmanial activity against promastigote form of Leishmania chagasi MCAN/BR/99/JP15 after 72 hrs). Settings: not given.
Assay type: functional, organism-based, MCAN/BR/99/JP
Summary of the method: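 Log-phase promastigotes at 1 × 10^6 parasites/mL were grown at 26 °C in Schneider's Drosophila medium with 20% FBS, with or without a range of adduct concentrations, for 72 h. Glucantime served as the reference drug. Parasites were fixed in isotonic citric acid/NaCl/formalin solution, and growth was counted by light microscopy in a Neubauer chamber. Three independent experiments were run in triplicate.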
MEGLUMINE ANTIMONATE was tested, and the IC50 was 1620.3 µg/mL.

Same assay, conditions: Leishmania chagasi, MCAN/BR/99/JP, 72 h; read-out: IC50
Compound `C=C(C#N)C(O)c1cccnc1` (stereo unspecified) has an IC50 of 36.9 µM. Work on `C=C(C#N)C(O)c1ccncc1` (stereo unspecified) yielded an IC50 of 30.1 µM. `C=C(C#N)C(O)c1ccc([N+](=O)[O-])cc1` (stereo unspecified) gave an IC50 of 37.4 µM. In the case of `C=C(C#N)C(O)c1ccccc1[N+](=O)[O-]` (stereo unspecified), the IC50 is reported as 38.8 µM. For `C=C(C#N)C(O)c1ccccn1` (stereo unspecified), the IC50 was 32 µM. `C=C(C#N)C(O)c1cccc([N+](=O)[O-])c1` (stereo unspecified) showed an IC50 of 34.6 µM. In the case of `C=C(C#N)C(O)c1ccc(Br)cc1` (stereo unspecified), the IC50 is reported as 25.2 µM.

These compounds were tested on Leishmania amazonensis (assay: Antileishmanial activity against Leishmania amazonensis). Settings: not given.
Assay type: functional, organism-based
With `C=C(C#N)C(O)c1ccc([N+](=O)[O-])cc1` (stereo unspecified) the IC50 was 7.9 µM.

These compounds were tested on Artemia salina (organism) (assay: Toxicity in Artemia salina after 24 hrs). Settings: in vivo.
Assay type: organism-based
Summary of the method: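 Brine shrimp nauplii hatched in filtered sea water over 48 h (lamp drawing hatched shrimps through a partitioned tank), exposed to compound in DMSO/sea water in tubes for 24 h under light. Dead and surviving shrimps counted; LC50 from concentration versus lethality percentage on a probit scale. Sea water plus DMSO served as control.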
For `C=C(C#N)C(O)c1cccnc1` (stereo unspecified), the LC50 at 24 h was 555 µM. `C=C(C#N)C(O)c1ccncc1` (stereo unspecified) showed an LC50 at 24 h of 443 µM. `C=C(C#N)C(O)c1ccc([N+](=O)[O-])cc1` (stereo unspecified) showed an LC50 at 24 h of 180 µM. `C=C(C#N)C(O)c1ccccc1[N+](=O)[O-]` (stereo unspecified) showed an LC50 at 24 h of 430 µM. Compound `C=C(C#N)C(O)c1ccccn1` (stereo unspecified) has an LC50 at 24 h of 545 µM. With `C=C(C#N)C(O)c1cccc([N+](=O)[O-])c1` (stereo unspecified) the LC50 at 24 h was 471 µM. For `C=C(C#N)C(O)c1ccc(Br)cc1` (stereo unspecified), the LC50 at 24 h was 130 µM.
